The full list was thinned out, with hits kept by preference.
T cruzi HTS: inhibitors of intracellular Trypanosoma cruzi; intracellular Trypanosoma cruzi in host cells, plate reader; activity score (inhibition), % at 5.01 µM; 4.9% of 22,000 active; AID 651903; in the data active = activity score above about 55%;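 also: parasites and compound incubated about four days before reading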
A1 apoptosis 2: A1 inhibition read as caspase activation; caspase activation, % (concentration not given with the values); MEF A1-2A-BIM cells, caspase-Glo luminescence, 3 h; percent of clofoctol response, DMSO zero; 24,000 tested, under 10 active; AID 2465; in the data active = caspase activation above about 5.9%
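Material: A1-2A-BIM-expressing MEF cells. Buffer or medium: RPMI-1640 plus 10% FBS. Incubation: cells settled overnight, compound exposure 3 h at 37 °C, 5% CO2. Signal: Caspase-Glo 3/7 luminescence, 1 h at room temperature.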
INS-1E ATP HTS: rescue of cytokine-induced death in INS-1E beta cells | INS-1E cytokine-induced death, ATP luminescence, 48 h; normalised: neutral wells 0, positive control 100 | protection from cytokine-induced ATP loss, % at 10 µM | 0.1% of 20,000 active;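 active = mean replicate protection from cytokine-induced ATP loss at least 50% and at least 75% of replicates each reaching 50%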
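Material: INS-1E rat cells; Quantity: 8000 cells/well; Buffer or medium: phenol-red-free RPMI with 5% fetal bovine serum; Probe or stimulus: cytokine cocktail of IFN-γ, TNF-α and IL-1β; Compound dosing: single test concentration per compound, delivered by pin transfer; Incubation: 48 h co-treatment, 10 min post-lysis read; Signal: CellTiter-Glo luminescence.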
A number is an active result; 0 = inactive; - = no result given.

SMILES | T cruzi HTS | A1 apoptosis 2 | INS-1E ATP HTS
C[C@H]1CN([C@@H](C)CO)C(=O)c2cccc(NC(=O)c3ccncc3)c2O[C@@H]1CN(C)Cc1ccc(-c2ccccc2)cc1 | 79.2 | - | 0
CC(=O)NCCCC[C@@H]1NC(=O)[C@@H]2C[C@H](C(=O)NCc3ccc(F)cc3)[C@H](c3cccc(OCCO)c3)N2C1=O | - | 0 | -
C[C@H]1CN([C@@H](C)CO)C(=O)c2cccc(NC(=O)c3ccncc3)c2O[C@H]1CN(C)Cc1ccc(C(=O)O)cc1 | 0 | 0 | 0
COC(=O)C[C@H]1O[C@@]2(C[C@@H]1[Si](C)(C)C)C(=O)N(C)c1ccccc12 | - | 0 | -
C[C@@H]1CCCCO[C@@H](CN(C)Cc2ccc3c(c2)OCO3)[C@@H](C)CN([C@H](C)CO)C(=O)c2cc(NC(=O)Nc3ccc4c(c3)OCO4)ccc2O1 | 71 | - | 0
O=C(Nc1ccccc1[N+](=O)[O-])c1ccc(CNc2nccc(-c3cccnc3)n2)cc1 | - | 0 | -
O=C(N/N=C/c1ccc(N2CCCC2)cc1)c1ccccn1 | 0 | 0 | 0
C[C@H]1CN([C@@H](C)CO)C(=O)c2cc(NC(=O)CCCCCC(=O)Nc3ccccc3N)ccc2O[C@@H]1CN(C)S(C)(=O)=O | 0 | 0 | 0
CCn1c2ccccc2c2cc(/C=N/NC(=O)c3ccccc3O)ccc21 | 0 | 0 | 0
C[C@@H]1CN([C@H](C)CO)C(=O)c2cccc(NC(=O)Nc3ccc(C(F)(F)F)cc3)c2O[C@@H]1CN(C)Cc1ccc(-c2ccccc2)cc1 | 0 | 0 | 0
C[C@H](CO)N1C[C@H](C)[C@H](CN(C)S(=O)(=O)c2ccc(F)cc2)Oc2ccc(NS(=O)(=O)c3ccc(F)cc3)cc2C1=O | 68 | 0 | -
C[C@@H]1CN([C@H](C)CO)C(=O)Cc2cc(NC(=O)Nc3cccc4ccccc34)ccc2O[C@@H]1CN(C)CC1CCCCC1 | 0 | 0 | 0
C[C@@H]1CCCCO[C@H](CN(C)Cc2ccc(Cl)c(Cl)c2)[C@H](C)CN([C@@H](C)CO)C(=O)c2cc(NC(=O)Nc3ccc4c(c3)OCO4)ccc2O1 | - | 0 | -
C[C@H]1CN([C@@H](C)CO)C(=O)Cc2cc(NC(=O)Nc3ccc(C(F)(F)F)cc3)ccc2O[C@H]1CN(C)Cc1ccc(C(=O)Nc2ccccc2N)cc1 | 87 | 0 | 0
NC(=O)COc1ccccc1/C=N/NC(=O)CCCCC(=O)NO | 0 | 0 | 0
COC(=O)C1=C/c2ccccc2C(C2CC2)N(C)/C=C\1C(=O)OC (stereo unspecified) | - | 0 | -
[N-]=[N+]=NCC(=O)N1CCC2(CC1)C(=O)NCN2c1ccccc1 | - | 0 | -
C[C@H]1CN([C@@H](C)CO)C(=O)Cc2cc(NC(=O)Nc3ccc(C(F)(F)F)cc3)ccc2O[C@H]1CN(C)Cc1ccc(Cl)c(Cl)c1 | 78.0 | 0 | 0
Cc1ccsc1/C=N/NC(=O)c1ccc(C(=O)NO)cc1 | 0 | 0 | 0
C[C@@H]1CCCCO[C@H](CN(C)C(=O)Nc2ccc(C(F)(F)F)cc2)[C@H](C)CN([C@H](C)CO)C(=O)c2cc(NC(=O)Nc3ccc(F)cc3)ccc2O1 | - | 0 | -
C[C@H]1CN([C@@H](C)CO)C(=O)c2cc(NC(=O)Nc3ccc(C(F)(F)F)cc3)ccc2O[C@@H]1CN(C)S(=O)(=O)c1ccc(F)cc1 | 0 | 0 | 0
O=C(CCCCCC(=O)Nc1ccccc1O)N/N=C/c1ccc(OCCO)cc1 | 0 | - | 0
C[C@@H]1CN([C@H](C)CO)C(=O)c2cc(NC(=O)Nc3ccc(C(F)(F)F)cc3)ccc2O[C@H]1CN(C)S(=O)(=O)c1ccc(F)cc1 | 65 | 0 | 0
O=C(CCCCCCC(=O)Nc1ccccc1O)N/N=C/c1ccc(F)c(Oc2ccccc2)c1 | 0 | 0 | 0
Cc1noc(C)c1S(=O)(=O)Nc1ccc2c(c1)C(=O)N([C@H](C)CO)C[C@H](C)[C@@H](CN(C)C(=O)Nc1ccc(C(F)(F)F)cc1)O2 | 0 | - | 0
SMILES | T cruzi HTS | A1 apoptosis 2 | INS-1E ATP HTS
C[C@H](CO)N1C[C@H](C)[C@@H](CN(C)Cc2ccc(Cl)c(Cl)c2)Oc2c(NC(=O)Nc3cccc4ccccc34)cccc2C1=O | 67.9 | 0 | 0
C[C@H]1CN([C@@H](C)CO)C(=O)c2cccc(NC(=O)c3ccncc3)c2O[C@@H]1CN(C)C(=O)Nc1cccc2ccccc12 | 0 | 0 | 0
C[C@@H]1CCCCO[C@H](CN(C)C(=O)Nc2ccc(C(F)(F)F)cc2)[C@@H](C)CN([C@H](C)CO)C(=O)c2cc(NS(=O)(=O)c3ccc(Cl)cc3)ccc2O1 | 66 | 0 | 0
Cc1noc(C)c1S(=O)(=O)Nc1ccc2c(c1)C(=O)N([C@H](C)CO)C[C@H](C)[C@H](CN(C)C(=O)Nc1ccc(C(F)(F)F)cc1)O2 | 73.4 | - | -
C=CC[C@@]12N=C(c3ccc(OCCCO)cc3)O[C@@H]1c1ccccc1N(CCS(=O)(=O)c1ccccc1)C2=O | - | 0 | -
C[C@@H]1CN([C@@H](C)CO)C(=O)Cc2cc(NC(=O)Nc3ccc(C(F)(F)F)cc3)ccc2O[C@@H]1CN(C)C(=O)Nc1ccc(C(F)(F)F)cc1 | 76.1 | 0 | 0
C[C@H]1CN([C@@H](C)CO)C(=O)Cc2cc(NC(=O)c3ccncc3)ccc2O[C@@H]1CN(C)Cc1ccc(C(=O)Nc2ccccc2N)cc1 | 0 | 0 | 0
C[C@@H]1CCCCO[C@H](CN(C)Cc2ccc(C(F)(F)F)cc2)[C@@H](C)CN([C@H](C)CO)C(=O)c2cc(NC(=O)Nc3ccccc3)ccc2O1 | 67 | 0 | 0
C[C@@H]1CN([C@H](C)CO)C(=O)Cc2cc(NC(=O)c3ccncc3)ccc2O[C@H]1CN(C)Cc1ccc(C(=O)Nc2ccccc2N)cc1 | 0 | 0 | 0
O=C(NO)c1cccc(C(=O)N/N=C/c2cccc(B(O)O)c2)c1 | 0 | 0 | 0
C[C@H]1CN([C@@H](C)CO)C(=O)Cc2cc(NC(=O)C3CC3)ccc2O[C@@H]1CN(C)Cc1ccc(C(F)(F)F)cc1 | 74.2 | 0 | 0
Cc1ccc(S(=O)(=O)N(C)C[C@H]2OCCCC[C@@H](C)Oc3ccc(NS(=O)(=O)c4ccc(Cl)cc4)cc3C(=O)N([C@H](C)CO)C[C@@H]2C)cc1 | 64.3 | - | 0
Cc1ccc(S(=O)(=O)Nc2ccc3c(c2)CC(=O)N([C@H](C)CO)C[C@@H](C)[C@H](CN(C)Cc2ccc(C(=O)Nc4ccccc4N)cc2)O3)cc1 | 0 | - | 0
COc1ccc(S(=O)(=O)N(C)C[C@H]2OCCCC[C@H](C)Oc3ccc(NC(=O)Nc4ccc(C(F)(F)F)cc4)cc3C(=O)N([C@H](C)CO)C[C@H]2C)cc1 | - | 0 | -
C[C@H](CO)N1C[C@H](C)[C@@H](CN(C)Cc2ccc(Oc3ccccc3)cc2)Oc2c(NC(=O)c3nc4ccccc4s3)cccc2C1=O | 66.0 | - | 0
C[C@H]1CN([C@@H](C)CO)C(=O)c2cccc(NC(=O)c3nc4ccccc4s3)c2O[C@@H]1CN(C)Cc1ccc(Cl)c(Cl)c1 | 64.8 | 0 | 0
COc1ccc([Si](C)(C)[C@H]2[C@H](CCn3cc([C@H](O)c4ccccc4)nn3)O[C@@]3(C(=O)N(Cc4ccc(N5CCOC5=O)cc4)c4ccccc43)[C@@H]2C)cc1 | - | 0 | -
O=C(CCCCC(=O)N/N=C/c1c(F)c(F)c(F)c(F)c1F)NO | 0 | 0 | 0
